Screens (PubChem)
UPR XBP1 act = adaptive UPR (XBP1) activation | CHO-XBP1 luciferase reporter, IRE1-XBP1 UPR activation, luminescence; percent of tunicamycin response, DMSO as zero | activation, % at 20 µM | 330,000 tested, 0.33% active;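 active = versus positive control, 20 µM dose yields 30% or more activation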;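 note: 100% = tunicamycin at 10 µg/mL and 0% = DMSO only wells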
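Assay system: CHO-XBP1 luciferase reporter cells; Schedule: 6 h treatment, 37 °C; Detection: glow luminescence from Steady-Glo reagent; Benchmarks: high control tunicamycin 10 µg/mL final, low control DMSO vehicle only.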
UPR CHOP act = apoptotic UPR (CHOP) activation | AID 449763 | activation, % at 10 µM | CHO-CHOP luciferase reporter, luminescence; percent of tunicamycin response over DMSO baseline | 330,000 tested, 0.34% active;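 active = at 10 µM dose, activation of 40% or more, normalized to positive control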;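 note: 100% = tunicamycin at 10 µg/mL and 0% = DMSO alone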
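System: CHO-CHOP luciferase reporter cell line | Buffer or medium: F12 medium containing 10% fetal bovine serum | Doses: One dose, 10 µM in 0.5% DMSO | Times: 6 h compound exposure at 37 °C after overnight seeding | Signal: Luciferase luminescence | Read-out: % activation vs tunicamycin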
UBC13 inh = blocks human UBC13 polyubiquitin chain formation | TR-FRET | inhibition, % at 20 µM | 330,000 tested, 0.47% active | AID 485273; in the data active = inhibition above about 45%, passing the limit was not always enough
Target sequence (P61088 whole entry, looked up): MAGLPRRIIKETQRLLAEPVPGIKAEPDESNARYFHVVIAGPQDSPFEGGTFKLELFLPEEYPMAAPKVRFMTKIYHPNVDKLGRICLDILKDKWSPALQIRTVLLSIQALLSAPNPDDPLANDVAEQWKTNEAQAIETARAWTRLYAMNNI
Apaf1 inhib = blocks human Apaf-1 apoptosome activity | O14727 | reconstituted apoptosome caspase-3 activity, DEVD-Rh110 fluorescence | inhibition, % at 20 µM | 330,000 tested, 0.71% active; active = inhibition of at least 40% at 20 µM;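 note: plate controls were DMSO wells for no effect and DEVD-CHO caspase inhibitor wells for full effect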
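Medium: Hepes buffer, pH 7.5 / System: biochemical Apaf-1 apoptosome reconstitution / Measured by: Rh110 fluorescence, excitation 480 nm, emission 540 nm / Times: compound with Apaf-1, dATP, procaspase-3 30 min, then 50 min reaction, room temperature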
Mdm2-MdmX inh = disrupts the human Mdm2-MdmX interaction | O15151+Q00987 | inhibition, % at 8 µM | 330,000 tested, 3% active | SaOS-2 split-luciferase Mdm2/MdmX complementation, luminescence;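 active = inhibition of at least 50% at 8 µM in the primary screen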
Mdm2 MdmX conf = human Mdm2/MdmX binding inhibition, confirmed; luminescent assay; shares compounds with Mdm2-MdmX inh; inhibition, % at 8 µM; AID 489028; 10,000 tested, 55% active; in the data active = inhibition above about 40%
FLuc counter = counter-screen for Mdm2/MdmX inhibitors: full-length luciferase | inhibition, % at 8 µM | AID 504607 | shares compounds with Mdm2-MdmX inh | 6,200 tested, 77% active | SaOS-2 full-length luciferase counterscreen, luminescence;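 active = mean inhibition at 8 µM reaching about 37%, which flags the compound as non-specific, limit read from the data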;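 note: p53-null SaOS-2 cells with luciferase driven by a doxycycline-inducible promoter; compound on cells about two nights before reading with doxycycline added after day one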
The depositor's hits bear a star; . = no result given. Most compounds without a hit are left out; they make up all but 4.1% or so of the library.

SMILES | UPR XBP1 act | UPR CHOP act | UBC13 inh | Apaf1 inhib | Mdm2-MdmX inh | Mdm2 MdmX conf | FLuc counter
Cc1c(C(=O)N2CCOCC2)[nH]c2c1C(=O)CC(c1ccccc1Cl)C2 (configuration not stated) | 5 | 0 | -6 | 9 | 73* | 56* | 59*
C=CCC[C@H](Cc1ccc(F)cc1)C(=O)OC[C@H](Cc1c[nH]c2ccccc12)NC(=O)[C@@H](CC=C)CC(=O)N(CCO)Cc1ccccc1 | 2 | 13 | -2 | 22 | 87* | 20 | .
CCCc1ccc2oc(C(=O)N3CCN(C4CCS(=O)(=O)C4)CC3)c(C)c2c1 (configuration not stated) | -1 | 6 | -4 | -5 | -14 | . | .
Cc1ccc(CSCCNC(=O)CSCc2ccc([N+](=O)[O-])cc2)cc1 | -3 | -2 | 12 | 2 | 20 | . | .
COCCn1c(CNc2ccc(F)cc2)nnc1SCC(=O)Nc1ccc(OC)cc1OC | -1 | 0 | 23 | -9 | 20 | . | .
COc1cc2c(cc1OC)CN(C(=O)/C=C/c1cccs1)CC2 | 3 | 0 | -19 | 9 | 65* | 62* | 59*
Cc1ccc2nc(NC(=O)c3cc(-c4ccco4)nc4ccccc34)sc2c1 | -3 | 1 | 0 | 7 | 61* | 31 | .
COc1ccccc1NC(=O)/C(C#N)=C/C=C/c1ccco1 | 0 | 2 | 1 | -14 | 50* | 54* | 64*
COc1ccccc1/C=C/C1(C(=O)NC2CCCC2)CC(=O)N1c1ccccc1 (configuration not stated) | 12 | 1 | 13 | -4 | 65* | 64* | 79*
CCOc1ccc(C(=O)OCC(=O)NC2CCCCCCC2)cc1 | 1 | -1 | 7 | 4 | 20 | . | .
CCN(CCCNC(=O)COc1cc(=O)n(CC)c2ccccc12)c1ccccc1 | 0 | 2 | 11 | 10 | 61* | 28 | .
O=C1c2ccccc2C(=O)c2c(NCCCN(CCO)CCO)cccc21 | -7 | -2 | -416 | 3 | -15 | . | .
Cc1cc(C(=O)NCCCN2CCOCC2)n(-c2ccccc2)n1 | -3 | 0 | -8 | 2 | 26 | . | .
CC1(C)Cc2ccccc2C(c2cc3ccccc3oc2=O)=N1 | 2 | -1 | 5 | -6 | 62* | 26 | .
COc1ccc(N2CCN(CCNC(=O)c3ccc4c(c3)[nH]c(=S)n3c5ccccc5nc43)CC2)cc1 | 2 | 3 | 32 | 0 | 87* | 76* | 55*
O=S(=O)(C/C(=C/CO)S(=O)(=O)c1ccccc1)c1ccccc1 | -6 | -9 | -8 | 13 | 89* | 96* | 51*
COC(=O)C1=C(N)Oc2cc(N(C)C)ccc2C1c1ccccc1OC (configuration not stated) | 3 | 2 | -15 | 17 | 61* | 40* | 42*
O=C(NCc1ccccc1)C1=C[C@@H](c2coc3ccccc3c2=O)C[C@@H](OCCCCO)O1 | -1 | 1 | 13 | 4 | 20 | . | .
C[C@@H]1[C@H](O)C[C@@]23COC(=O)C2=CCCC3[C@@]1(C)CCC1COC(=O)C1 (some centres not stated) | -1 | -1 | 4 | -4 | -6 | . | .
O=C(O)CN(c1ccccc1)S(=O)(=O)c1cc(C(F)(F)F)cc(C(F)(F)F)c1 | 0 | 0 | -1 | 6 | 18 | . | .
Cc1ccsc1/C=N/NC(=O)c1cc(-c2ccncc2)nc2ccccc12 | 9 | -2 | -6 | 9 | 58* | 60* | 58*
COc1ccc(-n2c(C)cc(C(=O)CSc3ccc(NC(C)=O)cc3)c2C)cc1 | 2 | 2 | 2 | 14 | -63 | . | .
CCCC12CN3CC(CCC)(CN(C1)C3C(O)C(O)C(O)CO)C2=O (configuration not stated) | -1 | -3 | 0 | -2 | 10 | . | .
COc1cccc(-c2nn(-c3ccc(C)cc3)cc2C(=O)N2CCc3cc(OC)c(OC)cc3C2)c1 | -1 | 2 | -3 | 31 | 58* | 67* | 86*
COc1cc(NC(=S)Nc2ccccn2)cc(OC)c1 | -5 | 0 | 10 | 8 | -11 | . | .
SMILES | UPR XBP1 act | UPR CHOP act | UBC13 inh | Apaf1 inhib | Mdm2-MdmX inh | Mdm2 MdmX conf | FLuc counter
CCc1ccc(/C=C/C(=O)c2cc(Br)ccc(=O)c2O)cc1 | 9 | 8 | -35 | 23 | 52* | 39 | 40*
Cc1c(Cl)ccc2c(C(=O)NCCN3CCCCC3)cc(-c3ccccn3)nc12 | 4 | 0 | 20 | 12 | 50 | 34 | 61*
O=C(Nc1nc2c(s1)COc1ccccc1-2)c1cccs1 | 16 | 4 | 10 | 5 | 30 | . | .
Cc1ccc(S(=O)(=O)c2ccc([N+](=O)[O-])cn2)cc1 | -9 | -10 | -7 | -3 | 96* | 88* | 52*
CCn1cc(/C=C2\SC(=O)N(CC(=O)Nc3ccc4c(c3)OCO4)C2=O)c2ccccc21 | 3 | -6 | -18 | -2 | 68* | 47* | 91*
CCOC(=O)c1ccc(N2CCN(C(C)=O)CC2)c(NC(=O)c2cccnc2)c1 | 0 | 2 | 1 | -14 | 5 | . | .
COc1ccc(NS(=O)(=O)c2ccc(N3CCOCC3)c(NC(=O)c3ccccc3Cl)c2)cc1 | -3 | 1 | 8 | 8 | -9 | . | .
Cc1ccc(-n2c(C)cc(C)c(C#N)c2=O)cc1C | -1 | 0 | -7 | 0 | 2 | . | .
C[C@H](CO)N1C[C@H](C)[C@@H](CN(C)S(C)(=O)=O)Oc2ccc(NC(=O)CCC(F)(F)F)cc2C1=O | -3 | 1 | -13 | -4 | 6 | . | .
N/C(Cc1ccc(Cl)cc1)=N\OC(=O)c1cccc2ccccc12 | 4 | 0 | 5 | 7 | 99* | 76* | 39*
COc1ccc(CCNC(=O)C(=O)NCC2CCCN2S(=O)(=O)c2ccccc2)cc1OC (configuration not stated) | 0 | 0 | -7 | 8 | 52* | 26 | .
Cc1noc(C)c1CSc1nc2ccccc2nc1NS(=O)(=O)c1ccc(Cl)cc1 | -1 | 2 | 22 | 13 | 63* | -4 | .
COc1cc(/C=C(\C#N)c2nc3ccccc3[nH]2)ccc1OC(=O)c1ccco1 | 17 | 7 | -24 | 14 | -24 | . | .
C#CCOCCOCCOCCNc1nc(N2CCOCC2)nc(N2CCN(C(=O)CCCCCCCCCCNC(=O)[C@@H]([C@H](C)O)n3cc(C)nn3)CC2)n1 | -1 | 0 | 7 | -4 | 15 | . | .
COc1ccc(N2CCN(S(=O)(=O)CCNC(=O)C3CCCCC3)CC2)cc1 | -4 | 1 | -2 | -10 | 23 | . | .
COc1ccc(/C=N/NC(=O)COc2ccccc2-c2ccccc2)cc1 | 9 | 1 | -8 | 16 | 56* | 68* | 90*
Cc1cc(C)n(CCCN2CCC(C(=O)Nc3cccc(-c4cccc(F)c4)c3)CC2)n1 | -3 | 1 | 18 | 30 | 58* | 56* | 74*
CC(C)C1N(C(=O)N2CCOCC2)CCN1S(=O)(=O)c1ccccc1 (configuration not stated) | -3 | 1 | 5 | -3 | -8 | . | .
C=C1C(=O)O[C@@H]2[C@H]1[C@@H](OC(=O)/C(C)=C/C)C/C(C)=C\C(=O)/C=C(\C)[C@@H]2O | -7 | 14 | -9 | 2 | 100* | 83* | 51*
Cc1ccc(-c2cc3c(N=O)c4ccccc4c-3n[nH]2)cc1 | -6 | -9 | -14 | -7 | 93* | 89* | 46*
